Legend:
[1] = biological target: CDK4/Cyclin D3 (Homo sapiens) (UniProt P11802+P30281); assay: Inhibition of human CDK4/CyclinD3 at 1 uM by enzymatic radiometric assay; format: protein-complex assay
How it was run: (§1)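 Kinase panel run through the Eurofins KinaseProfiler, with compound at a fixed 1 µM. Values are means of two independent experiments.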

MCF7 = assay: Growth inhibition of human MCF7 cells incubated for 72 hrs by CCK8 assay; format: functional, cell-based; conditions: MCF7, 72 h
[2] = biological target: Cyclin-dependent kinase 2/cyclin E1 (Homo sapiens) (UniProt P24864+P24941); assay: Inhibition of human CDK2/CyclinE at 1 uM by enzymatic radiometric assay; format: protein-complex assay; how it was run: as §1
[3] = biological target: CDK2/Cyclin A2 (Homo sapiens) (UniProt P24941+P20248); assay: Inhibition of human CDK2/CyclinA at 1 uM by enzymatic radiometric assay; format: protein-complex assay; how it was run: as §1
[4] = biological target: Cyclin-dependent kinase 1/cyclin B1 (Homo sapiens) (UniProt P06493+P14635); assay: Inhibition of human CDK1/CyclinB at 1 uM by enzymatic radiometric assay; format: protein-complex assay; how it was run: as §1
[5] = biological target: CDK3/Cyclin E (Homo sapiens) (UniProt P24864+Q00526); assay: Inhibition of human CDK3/CyclinE at 1 uM by enzymatic radiometric assay; format: protein-complex assay; how it was run: as §1
[6] = biological target: Cyclin-dependent kinase 5/CDK5 activator 1 (Homo sapiens) (UniProt Q00535+Q15078); assay: Inhibition of human CDK5/p25 at 1 uM by enzymatic radiometric assay; format: protein-complex assay
[7] = biological target: CDK7/Cyclin H/MNAT1 (Homo sapiens) (UniProt P51946+P50613+P51948); assay: Inhibition of human CDK7/CyclinH/MAT1 at 1 uM by enzymatic radiometric assay; format: protein-complex assay
[8] = biological target: CDK12/Cyclin K (Homo sapiens) (UniProt O75909+Q9NYV4); assay: Inhibition of human CDK12/CyclinK at 1 uM by enzymatic radiometric assay; format: protein-complex assay; how it was run: as §1
[9] = biological target: CDK18/Cyclin Y (Homo sapiens) (UniProt Q07002+Q8ND76); assay: Inhibition of human CDK18/CyclinY at 1 uM by enzymatic radiometric assay; format: protein-complex assay; how it was run: as §1
CDK4/Cyclin D3 = CDK4/Cyclin D3 (Homo sapiens, UniProt P11802); assay: Inhibition of human CDK4/CyclinD3 by enzymatic radiometric assay; format: protein-complex assay
How it was run: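 CDK4 activity measured with the Eurofins KinaseProfiler. IC50 and inhibition values are means of two independent experiments.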

CDK9/cyclin T1 = CDK9/cyclin T1 (Homo sapiens, UniProt P50750); assay: Inhibition of human CDK9/CyclinT1 by enzymatic radiometric assay; format: protein-complex assay
How it was run: (§2)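 IC50 was determined through a commercial kinase profiling service. Values are the mean of two independent experiments.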

4T1 = assay: Antitumor activity against mouse 4T1 cells xenografted in BALB/C mouse assessed as inhibition of tumor growth at 50 to 150 mg/kg/day, ip dosed for 21 consecutive days; format: functional, organism-based
How it was run: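 Cells implanted orthotopically into mammary fat pads of female BALB/c mice aged 6-8 weeks. Dosing began once tumours averaged 100 mm3: daily IP injection at 50, 100 or 150 mg/kg/day for 21 consecutive days, with a solvent control group. Tumour volume and body weight were followed, given as mean ± SD.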

Mus musculus = assay: Toxicity in mouse 4T1 cells xenografted BALB/C mouse assessed as induction of body weight loss at 50 to 150 mg/kg/day, ip dosed for 21 consecutive days; format: organism-based; conditions: in vivo
How it was run: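 Tumor cells were implanted orthotopically into the mammary fat pads of female BALB/c mice aged 6-8 weeks. Once tumors averaged 100 mm3, mice received daily IP injections of 50, 100 or 150 mg/kg/day, or solvent control, for 21 consecutive days. Body weight was tracked and reported as mean with SD.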

T47D [10] = assay: Induction of apoptosis in human T47D cells assessed as necrotic cells level at 5 uM incubated for 48 hrs by annexin V-FITC and propidium iodide staining based flow cytometry (reference value: 2.79%); format: functional
T47D [11] = assay: Induction of apoptosis in human T47D cells assessed as viable cells level at 0.25 uM incubated for 48 hrs by annexin V-FITC and propidium iodide staining based flow cytometry (reference value: 96%); format: functional
T47D [12] = assay: Induction of apoptosis in human T47D cells assessed as early apoptotic cells level at 0.25 uM incubated for 48 hrs by annexin V-FITC and propidium iodide staining based flow cytometry (reference value: 0.75%); format: functional
T47D [13] = assay: Induction of apoptosis in human T47D cells assessed as late apoptotic cells level at 0.25 uM incubated for 48 hrs by annexin V-FITC and propidium iodide staining based flow cytometry (reference value: 0.48%); format: functional
T47D [14] = assay: Induction of apoptosis in human T47D cells assessed as necrotic cells level at 0.25 uM incubated for 48 hrs by annexin V-FITC and propidium iodide staining based flow cytometry (reference value: 2.79%); format: functional
T47D [15] = assay: Induction of apoptosis in human T47D cells assessed as viable cells level at 0.5 uM incubated for 48 hrs by annexin V-FITC and propidium iodide staining based flow cytometry (reference value: 96%); format: functional
T47D [16] = assay: Induction of apoptosis in human T47D cells assessed as late apoptotic cells level at 0.5 uM incubated for 48 hrs by annexin V-FITC and propidium iodide staining based flow cytometry (reference value: 0.48%); format: functional
T47D [17] = assay: Induction of apoptosis in human T47D cells assessed as viable cells level at 1 uM incubated for 48 hrs by annexin V-FITC and propidium iodide staining based flow cytometry (reference value: 96%); format: functional
T47D [18] = assay: Induction of apoptosis in human T47D cells assessed as early apoptotic cells level at 1 uM incubated for 48 hrs by annexin V-FITC and propidium iodide staining based flow cytometry (reference value: 0.75%); format: functional
T47D [19] = assay: Induction of apoptosis in human T47D cells assessed as late apoptotic cells level at 1 uM incubated for 48 hrs by annexin V-FITC and propidium iodide staining based flow cytometry (reference value: 0.48%); format: functional
A549 [20] = assay: Growth inhibition of human A549 cells incubated for 72 hrs at 10 uM by CCK8 assay; format: functional; conditions: A549, 72 h, read-out: GI
How it was run: (§3)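 CCK8 viability assay on a panel of human cancer cell lines, with an initial screen at fixed concentrations of 1 µM and 10 µM.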

A549 [21] = assay: Growth inhibition of human A549 cells incubated for 72 hrs at 1 uM by CCK8 assay; format: functional; conditions: A549, 72 h, read-out: GI; how it was run: as §3
NCI-H460 = assay: Growth inhibition of human H460 cells incubated for 72 hrs at 10 uM by CCK8 assay; format: functional; conditions: NCI-H460, 72 h, read-out: GI; how it was run: as §3
NCI-H1299 = assay: Growth inhibition of human H1299 cells incubated for 72 hrs at 10 uM by CCK8 assay; format: functional; conditions: NCI-H1299, 72 h, read-out: GI; how it was run: as §3
HeLa [22] = assay: Growth inhibition of human HeLa cells incubated for 72 hrs at 10 uM by CCK8 assay; format: functional; conditions: read-out: GI; how it was run: as §3
HeLa [23] = assay: Growth inhibition of human HeLa cells incubated for 72 hrs at 1 uM by CCK8 assay; format: functional; conditions: read-out: GI; how it was run: as §3
OVCAR-5 = assay: Growth inhibition of human OVCAR5 cells incubated for 72 hrs at 1 uM by CCK8 assay; format: functional; conditions: OVCAR-5, 72 h, read-out: GI; how it was run: as §3
SiHa = assay: Growth inhibition of human SiHa cells incubated for 72 hrs at 1 uM by CCK8 assay; format: functional; conditions: read-out: GI; how it was run: as §3
[24] = biological target: Vascular endothelial growth factor receptor 2 (Homo sapiens, UniProt P35968); assay: Inhibition of human VEGFR2 by enzymatic radiometric assay; how it was run: as §2
Sequence of Vascular endothelial growth factor receptor 2 (P35968 whole entry): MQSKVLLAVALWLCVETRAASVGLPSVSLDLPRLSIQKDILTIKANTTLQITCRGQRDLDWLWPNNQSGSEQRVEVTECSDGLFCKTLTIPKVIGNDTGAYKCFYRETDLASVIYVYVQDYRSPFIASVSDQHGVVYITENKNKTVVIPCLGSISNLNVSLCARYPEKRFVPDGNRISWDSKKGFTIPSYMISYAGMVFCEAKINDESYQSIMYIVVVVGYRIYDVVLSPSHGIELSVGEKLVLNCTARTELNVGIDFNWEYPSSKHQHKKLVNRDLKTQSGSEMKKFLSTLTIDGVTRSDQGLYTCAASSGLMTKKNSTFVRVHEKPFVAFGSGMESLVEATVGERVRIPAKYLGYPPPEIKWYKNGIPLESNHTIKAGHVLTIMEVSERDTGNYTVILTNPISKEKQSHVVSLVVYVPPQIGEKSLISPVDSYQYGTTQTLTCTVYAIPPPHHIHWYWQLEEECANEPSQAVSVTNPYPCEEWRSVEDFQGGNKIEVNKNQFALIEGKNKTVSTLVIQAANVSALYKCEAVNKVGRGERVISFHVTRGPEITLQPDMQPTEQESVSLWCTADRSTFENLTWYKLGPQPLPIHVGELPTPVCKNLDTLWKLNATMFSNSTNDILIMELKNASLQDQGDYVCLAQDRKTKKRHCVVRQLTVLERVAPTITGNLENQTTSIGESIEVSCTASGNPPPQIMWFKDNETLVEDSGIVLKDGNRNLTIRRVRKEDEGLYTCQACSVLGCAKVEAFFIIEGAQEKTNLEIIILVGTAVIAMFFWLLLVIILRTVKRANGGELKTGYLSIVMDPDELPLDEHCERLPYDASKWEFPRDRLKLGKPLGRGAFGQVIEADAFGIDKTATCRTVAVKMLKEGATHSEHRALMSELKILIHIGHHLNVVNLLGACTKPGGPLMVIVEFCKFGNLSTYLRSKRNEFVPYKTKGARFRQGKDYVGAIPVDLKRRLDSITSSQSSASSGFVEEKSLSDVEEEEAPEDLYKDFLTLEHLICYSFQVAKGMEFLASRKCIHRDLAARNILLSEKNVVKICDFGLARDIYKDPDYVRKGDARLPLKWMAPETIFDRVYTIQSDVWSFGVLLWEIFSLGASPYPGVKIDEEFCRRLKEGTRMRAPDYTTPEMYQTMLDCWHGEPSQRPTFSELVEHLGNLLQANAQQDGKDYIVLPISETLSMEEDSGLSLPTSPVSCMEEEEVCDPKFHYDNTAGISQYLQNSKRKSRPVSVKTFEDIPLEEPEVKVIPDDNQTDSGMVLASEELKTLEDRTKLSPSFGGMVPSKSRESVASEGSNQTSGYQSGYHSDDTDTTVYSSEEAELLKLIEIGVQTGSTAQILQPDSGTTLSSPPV

Sequence of CDK3/Cyclin E (Homo sapiens) (P24864 whole entry, looked up): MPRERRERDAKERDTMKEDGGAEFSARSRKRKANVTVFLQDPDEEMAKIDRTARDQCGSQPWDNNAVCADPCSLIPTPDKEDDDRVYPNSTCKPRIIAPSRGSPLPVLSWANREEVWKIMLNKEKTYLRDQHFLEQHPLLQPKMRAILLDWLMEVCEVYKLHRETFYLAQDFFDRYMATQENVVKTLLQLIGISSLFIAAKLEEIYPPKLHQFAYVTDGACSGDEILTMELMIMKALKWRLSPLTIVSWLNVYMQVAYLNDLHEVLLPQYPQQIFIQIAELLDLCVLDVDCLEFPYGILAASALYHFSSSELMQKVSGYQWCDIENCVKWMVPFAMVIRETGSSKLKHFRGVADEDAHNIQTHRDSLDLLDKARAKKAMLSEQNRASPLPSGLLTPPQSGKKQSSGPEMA
Sequence of CDK3/Cyclin E (Homo sapiens) (Q00526 whole entry, looked up): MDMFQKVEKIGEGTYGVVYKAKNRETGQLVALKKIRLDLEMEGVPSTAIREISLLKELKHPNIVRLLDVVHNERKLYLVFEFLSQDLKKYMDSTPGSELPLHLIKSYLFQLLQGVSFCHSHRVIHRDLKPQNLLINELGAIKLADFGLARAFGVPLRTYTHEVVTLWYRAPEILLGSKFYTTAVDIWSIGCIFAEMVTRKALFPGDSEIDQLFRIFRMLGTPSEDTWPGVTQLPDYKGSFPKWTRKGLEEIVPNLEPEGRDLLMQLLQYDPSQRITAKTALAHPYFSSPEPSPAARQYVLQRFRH
Sequence of Cyclin-dependent kinase 1/cyclin B1 (Homo sapiens) (P06493 whole entry, looked up): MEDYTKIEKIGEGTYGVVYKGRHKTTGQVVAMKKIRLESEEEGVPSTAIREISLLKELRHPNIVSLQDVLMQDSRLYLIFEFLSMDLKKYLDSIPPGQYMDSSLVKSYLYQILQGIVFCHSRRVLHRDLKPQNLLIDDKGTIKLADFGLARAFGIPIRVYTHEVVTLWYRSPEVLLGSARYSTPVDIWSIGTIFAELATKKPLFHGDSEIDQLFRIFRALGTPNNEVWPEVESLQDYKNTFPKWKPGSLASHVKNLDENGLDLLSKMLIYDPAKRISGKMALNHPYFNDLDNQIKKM
Sequence of Cyclin-dependent kinase 1/cyclin B1 (Homo sapiens) (P14635 whole entry, looked up): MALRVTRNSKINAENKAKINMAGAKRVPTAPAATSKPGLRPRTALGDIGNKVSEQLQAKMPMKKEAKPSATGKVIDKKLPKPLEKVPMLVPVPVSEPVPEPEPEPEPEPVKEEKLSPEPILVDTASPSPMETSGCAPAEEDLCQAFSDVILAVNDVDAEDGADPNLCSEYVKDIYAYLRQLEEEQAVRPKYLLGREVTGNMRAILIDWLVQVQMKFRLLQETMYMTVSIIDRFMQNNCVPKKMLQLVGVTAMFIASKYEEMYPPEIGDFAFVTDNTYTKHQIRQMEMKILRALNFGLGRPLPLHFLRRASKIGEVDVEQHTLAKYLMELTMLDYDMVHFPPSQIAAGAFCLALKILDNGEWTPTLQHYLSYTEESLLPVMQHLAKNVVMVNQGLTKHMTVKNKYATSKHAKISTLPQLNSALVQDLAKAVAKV
Sequence of Cyclin-dependent kinase 5/CDK5 activator 1 (Homo sapiens) (Q00535 whole entry): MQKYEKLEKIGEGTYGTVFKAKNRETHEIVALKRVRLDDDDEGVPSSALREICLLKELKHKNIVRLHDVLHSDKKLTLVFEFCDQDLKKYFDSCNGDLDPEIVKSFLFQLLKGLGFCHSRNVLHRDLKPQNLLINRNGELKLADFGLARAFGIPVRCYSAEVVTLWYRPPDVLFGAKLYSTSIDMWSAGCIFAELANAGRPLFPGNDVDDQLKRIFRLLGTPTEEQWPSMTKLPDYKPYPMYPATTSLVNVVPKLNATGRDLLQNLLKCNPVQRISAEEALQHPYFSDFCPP
Sequence of Cyclin-dependent kinase 5/CDK5 activator 1 (Homo sapiens) (Q15078 99-307 partner limits assumed): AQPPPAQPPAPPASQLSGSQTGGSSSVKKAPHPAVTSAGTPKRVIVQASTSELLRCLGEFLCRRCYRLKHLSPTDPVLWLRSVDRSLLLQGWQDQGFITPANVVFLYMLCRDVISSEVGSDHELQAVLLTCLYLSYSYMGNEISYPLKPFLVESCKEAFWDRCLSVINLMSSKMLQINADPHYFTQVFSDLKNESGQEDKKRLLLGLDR
Sequence of CDK4/Cyclin D3 (P11802 whole entry): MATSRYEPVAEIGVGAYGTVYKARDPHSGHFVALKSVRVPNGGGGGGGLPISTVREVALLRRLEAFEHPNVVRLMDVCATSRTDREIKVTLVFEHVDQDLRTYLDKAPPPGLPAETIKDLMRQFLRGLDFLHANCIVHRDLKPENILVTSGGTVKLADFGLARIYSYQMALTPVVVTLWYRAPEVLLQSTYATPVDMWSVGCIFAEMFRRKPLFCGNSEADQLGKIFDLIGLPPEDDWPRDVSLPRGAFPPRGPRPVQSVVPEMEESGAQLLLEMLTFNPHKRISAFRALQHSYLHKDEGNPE
Sequence of CDK4/Cyclin D3 (P30281 whole entry, further chain): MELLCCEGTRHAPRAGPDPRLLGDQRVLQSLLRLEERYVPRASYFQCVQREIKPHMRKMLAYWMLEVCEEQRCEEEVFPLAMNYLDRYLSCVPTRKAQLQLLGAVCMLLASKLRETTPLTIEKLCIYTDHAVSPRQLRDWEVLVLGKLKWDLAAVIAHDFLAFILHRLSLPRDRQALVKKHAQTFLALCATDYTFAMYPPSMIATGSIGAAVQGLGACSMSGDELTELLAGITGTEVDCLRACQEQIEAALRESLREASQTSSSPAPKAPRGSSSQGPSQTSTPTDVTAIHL

CN(C)C(=O)c1cc2cnc(Nc3ccc(NC(=O)C4(C(=O)Nc5ccc(F)cc5)CC4)cc3)nc2n1C1CCCC1 showed an inhibition [1] of 102%, an IC50 (MCF7) of 338 nM and an inhibition [2] of 85%. It also gave an inhibition [3] of 29%, an inhibition [4] of 73% and an inhibition [5] of 65%. For the same compound, the inhibition [6] was 86%, the inhibition [7] was 7% and the inhibition [8] was 24%. The inhibition [9] was 6%, the IC50 (CDK4/Cyclin D3) was 142 nM and the IC50 (CDK9/cyclin T1) was 12 nM. For the same compound, the TGI (4T1) was “Dose-dependent effect”, the Activity (Mus musculus) was “Non-Toxic” and the Activity (T47D [10]) was 2.23%. For the same compound, the Activity (T47D [11]) was 94.2%, the Activity (T47D [12]) was 0.52% and the Activity (T47D [13]) was 3.28%. It also gave an Activity (T47D [14]) of 2.01%, an Activity (T47D [15]) of 93.1% and an Activity (T47D [16]) of 3.58%. For the same compound, the Activity (T47D [17]) was 90.5%, the Activity (T47D [18]) was 3.16% and the Activity (T47D [19]) was 4.98%. For the same compound, the inhibition of growth at 10 µM (A549 [20]) was 102%, the inhibition of growth at 1 µM (A549 [21]) was 86.6% and the inhibition of growth at 10 µM (NCI-H460) was 102%. For the same compound, the inhibition of growth at 10 µM (NCI-H1299) was 90.8%, the inhibition of growth at 10 µM (HeLa [22]) was 73.7% and the inhibition of growth at 1 µM (HeLa [23]) was 49.8%. The inhibition of growth at 1 µM (OVCAR-5) was 65.4%, the inhibition of growth at 1 µM (SiHa) was 36.5% and the IC50 [24] was over 10000 nM.

— ChEMBL document CHEMBL4052710 (Bioorg Med Chem Lett, 2017)
